Laboratory results as given in ChEMBL document CHEMBL2163188, “Discovery of piragliatin--first glucokinase activator studied in type 2 diabetic patients” (J Med Chem, 2012).

Biological target: T1, Hexokinase-4 (Homo sapiens) (UniProt P35557)
T1 sequence (whole entry): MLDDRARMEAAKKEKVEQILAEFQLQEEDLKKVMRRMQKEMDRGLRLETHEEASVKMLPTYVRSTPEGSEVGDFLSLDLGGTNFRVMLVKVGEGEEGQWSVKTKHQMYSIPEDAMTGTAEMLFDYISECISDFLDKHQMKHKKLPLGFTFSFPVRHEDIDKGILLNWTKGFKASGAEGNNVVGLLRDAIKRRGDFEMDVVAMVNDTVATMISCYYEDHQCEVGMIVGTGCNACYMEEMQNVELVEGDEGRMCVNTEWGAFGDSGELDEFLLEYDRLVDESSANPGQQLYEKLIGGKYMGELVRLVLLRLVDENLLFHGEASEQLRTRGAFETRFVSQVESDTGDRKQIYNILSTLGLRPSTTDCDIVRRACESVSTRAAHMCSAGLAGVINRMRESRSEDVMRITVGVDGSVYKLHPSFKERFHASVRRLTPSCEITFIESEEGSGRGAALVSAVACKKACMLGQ
Assay: Activation of human recombinant glucokinase assessed as concentration required for 1.5 fold increase in enzymatic activity
In short: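 Human recombinant GK; activator at fixed concentrations from ∼0.010 to 30 μM, each in duplicate, with glucose held at 5 mM. SC1.5 is the activator concentration giving a 1.5-fold rise in enzymatic activity over untreated GK. Assay CV was about 15%.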

Activity [µM] | Structure (SMILES)
0.188 | CS(=O)(=O)c1ccc(C(CC2CCCC2)C(=O)Nc2nccs2)cc1C#N (racemic)
0.579 | CS(=O)(=O)c1ccc(C(CC2CCCC2)C(=O)Nc2nccs2)cc1N (racemic)
1.38 | CS(=O)(=O)c1ccc(C(CC2CCCC2)C(=O)Nc2ccc3ccccc3n2)cc1 (racemic)
